Rpn11 inh = Rpn11 (human) deubiquitinase inhibition. O00487. human 26S proteasome, Ub4-pepOG fluorescence polarization; 20S core pre-blocked with epoxomicin. inhibition, % at 20 µM. actives 0.59% (n = 360,000). AID 588493;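 active = inhibition at 20 µM, scaled to each plate's controls, above about 33%, limit read from the data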
HNF4A DNA FP = change in binding of human HNF4 alpha to DNA. P41235. HNF4a-FITC DNA binding, fluorescence polarization, 1 h. activity change, % at 10 µM. actives 0.3% (n = 360,000); in the data active = activity change above about 30%, passing the limit was not always enough
Target sequence (P41235 whole entry, looked up): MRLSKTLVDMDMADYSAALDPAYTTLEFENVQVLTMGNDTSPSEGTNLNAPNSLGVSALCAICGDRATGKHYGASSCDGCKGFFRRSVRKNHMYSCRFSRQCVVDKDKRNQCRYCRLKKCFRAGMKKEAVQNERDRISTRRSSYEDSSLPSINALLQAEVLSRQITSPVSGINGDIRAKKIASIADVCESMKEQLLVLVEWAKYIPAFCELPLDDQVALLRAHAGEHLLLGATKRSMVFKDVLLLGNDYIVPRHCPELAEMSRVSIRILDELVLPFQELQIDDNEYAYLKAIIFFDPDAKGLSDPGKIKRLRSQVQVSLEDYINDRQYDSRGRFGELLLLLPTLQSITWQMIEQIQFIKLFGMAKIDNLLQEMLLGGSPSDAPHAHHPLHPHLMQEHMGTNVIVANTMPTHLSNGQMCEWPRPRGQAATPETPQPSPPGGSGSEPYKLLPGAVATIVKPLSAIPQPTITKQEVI
CSN deneddyl inh = CSN deneddylation inhibition; AID 651999; inhibition, % at 12.5 µM; actives 0.38% (n = 360,000); Purified CSN, SCF-Nedd8-OG deneddylation, fluorescence polarization;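 active = pattern-corrected inhibition above about 35%, with an unprinted fluorescence ratio check between 0.5 and 1.5, limit read from the data, passing the limit was not always enough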;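 also: 0% = enzyme with substrate and 100% = substrate without enzyme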
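Test system: purified human Csn5 enzyme expressed in HEK293T cells. Amount: 0.24 nM enzyme. Reagent: SCFSkp2-Nedd8OG substrate at 10 nM final. Schedule: 90 min incubation of compound, enzyme and substrate at room temperature. Detection: fluorescence polarization. Read-out: % inhibition of substrate cleavage by Csn5.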
PREPL inh = human PREPL enzyme inhibition | inhibition, % at 5.96 µM | recombinant PREPL, fluorescence polarization activity-based probe | Q4J6C6 | AID 2751 | actives 0.68% (n = 320,000); in the data active = inhibition above about 43%;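 also: 0% = enzyme with DMSO and 100% = wells lacking enzyme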
Tb MetRS inh = blocks T. brucei methionyl-tRNA synthetase activity; purified T. brucei MetRS, ATP depletion, Kinase-Glo luminescence; inhibition, % at 11.9 µM; actives 0.4% (n = 360,000); AID 624268;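 active = inhibition above a per-plate cutoff of the control wells' mean inhibition plus 3 SD, cut at about 5.5% in these data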;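 also: 0% = DMSO wells median and 100% = median of wells with control inhibitor compound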
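technique = Kinase-Glo luminescence, ATP depletion format | system = purified MetRS (methionyl-tRNA synthetase) enzyme from Trypanosoma brucei | timing = 15 min preincubation, 2 h reaction, all 25 °C | evaluation = percent inhibition versus plate control medians | dosing = single dose, 11.9 µM final nominal, 0.9% final DMSO | also added = substrates ATP, L-methionine and bulk Escherichia coli tRNA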
Neddyl block = blocks human cullin neddylation; AID 651699; actives 0.58% (n = 360,000); inhibition, % at 25 µM; TR-FRET cullin neddylation, biochemical; in the data active = inhibition above about 36%
Rpn11 confirm = Rpn11 inhibition confirmation, single concentration; shares compounds with Rpn11 inh; purified human 26S proteasome, Ub4-pepOG fluorescence polarization; proteasome pretreated with epoxomicin; inhibition, % at 20 µM; actives 29% (n = 1,900); AID 602318
MMP-2 inh = blocks human MMP-2, flagging nonselective RPN11 hits | inhibition, % at 20 µM | actives 4% (n = 1,900) | shares compounds with Rpn11 inh | AID 602330 | recombinant MMP-2, FRET peptide cleavage fluorescence;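 also: human MMP-2 activated beforehand with APMA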
Thrombin FP = blocks bovine thrombin, flagging nonselective RPN11 hits; actives 13% (n = 1,900); inhibition, % at 20 µM; AID 602333; shares compounds with Rpn11 inh; bovine thrombin cleavage of Ub4-pepOG, fluorescence polarization;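 active = mean inhibition at least 40% at 20 µM, or signal 3 deviations below plate average, so some actives read negative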;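 also: plate controls were thrombin with DMSO for no effect and buffer wells lacking thrombin for full effect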
Starred values were filed as active, the others as inactive; x = no result shown. This is a sample that favours compounds with a hit; in the whole collection about 2.4% have one here. Rule as the data show it, unless noted: active = inhibition above about 40%; inactive = the rest.

SMILES	Rpn11 inh	HNF4A DNA FP	CSN deneddyl inh	PREPL inh	Tb MetRS inh	Neddyl block	Rpn11 confirm	MMP-2 inh	Thrombin FP
N#Cc1ccc(Cn2cc(C=O)c3ccccc32)cc1	-16	2	4	11	-1	-6	x	x	x
C=Cc1ccc(Cn2c(C(=O)O)c(C=O)c3ccccc32)cc1	38*	3	14	-6	0	2	155*	-2	60*
COc1ccc(CN(CCc2c[nH]c3ccccc23)Cc2ccc(OC)cc2)cc1	4	3	-1	x	-1	2	x	x	x
CCN(CC)c1ccc(/C=C/[N+](=O)[O-])cc1	68*	3	23	6	0	-2	50*	-45	53*
CC(C)OCCCNC(=O)c1c(N)n(CC2CCCO2)c2nc3ccccc3nc12 (configuration not stated)	45*	6	36*	15	3	x	7	-13	4
COc1ccc(-n2c(/C=C/c3ccc(O)cc3)nc3ccccc3c2=O)cc1	48*	6	6	6	-1	32	15	47*	4
O=C1NC(=O)N(c2ccc(Cl)cc2)C(=O)/C1=C/c1coc2ccc(O)cc2c1=O	54*	1	14	3	0	12	-19	6	-11
COC(=O)C1=C(c2ccc(F)cc2OCc2ccccc2)C[C@@H]2CC[C@H]1N2C(=O)NCCOc1ccc(OC)cc1	7	1	-1	30	0	4	x	x	x
O=C(Nc1nc(-c2ccccc2)c(-c2ccccc2)s1)c1ccc(S(=O)(=O)N(CCCl)CCCl)cc1	2	-3	0	6	0	17	x	x	x
O=C(N/N=C/c1c(O)n(CCc2ccccc2)c(=O)[nH]c1=O)c1ccccc1O	58*	27	24	18	0	24	62*	-15	36
O=C(/C=C/c1ccccc1)c1c(O)n(CCc2ccccc2)c(=O)[nH]c1=O	-1	4	4	-1	0	14	x	x	x
CCCCn1c(=O)c(C(=O)Nc2ccccc2C)c(O)c2ccccc21	-14	39*	2	9	0	8	x	x	x
COc1cc(/C=C/C(=O)c2c(O)n(CCc3ccccc3)c(=O)[nH]c2=O)ccc1O	53*	3	13	2	0	15	61*	5	31
C[C@@H]1COc2cccc(N3CCN(C)CC3)c2S(=O)(=O)N1	x	0	-3	x	0	0	x	x	x
O=C(N/N=C/c1c(O)n(CCc2ccc(F)cc2)c(=O)[nH]c1=O)c1ccccc1	39*	3	6	9	0	x	18	-30	-16
Cc1cccn2c(=O)c3cc(C(=O)N4CCC5(CC4)OCCO5)n(C)c3nc12	69*	-1	-6	-4	0	x	-7	-3	-8
O=C1C(Cl)=CC(=Nc2ccc(O)cc2)C=C1Cl	-2	2	1	22	0	15	x	x	x
Cc1cccc(CN2CCN(CC(=O)N3CCC4(CC3)OCCO4)C2=O)c1	81*	5	-1	19	0	-8	-18	-3	-14
COc1ccc(CCn2c(O)c(C=Nc3ccccc3F)c(=O)[nH]c2=O)cc1OC	35*	3	11	1	0	11	-2	-31	1
Cc1ccnc(NC(=O)CCCc2ccc(N(CCCl)CCCl)cc2)n1	-1	9	84*	x	0	-11	x	x	x
COCCCNC(=O)Cn1cc(/C=C2\C(=O)NC(=O)N(c3ccccc3F)C2=O)c2ccccc21	14	57*	0	2	-2	-7	x	x	x
Cc1ccc(/C=C2\C(=O)NC(=S)N(c3ccc(F)cc3)C2=O)o1	41*	25	26	x	-2	-22	44*	55*	57*
CC(=O)N1CC(=O)Nc2ccc(C)cc2C1c1ccccc1 (configuration not stated)	-5	3	-1	2	-1	0	x	x	x

Source: PubChem BioAssay (several laboratories)
